Experimental data: ChEMBL document CHEMBL2176955, “Discovery of the macrocycle 11-(2-pyrrolidin-1-yl-ethoxy)-14,19-dioxa-5,7,26-triaza-tetracyclo[19.3.1.1(2,6).1(8,12)]heptacosa-1(25),2(26),3,5,8,10,12(27),16,21,23-decaene (SB1518), a potent Janus kinase 2/fms-like tyrosine kinase-3 (JAK2/FLT3) inhibitor for the treatment of myelofibrosis and …” (J Med Chem, 2011)
pIC50: −log10 of the molar value.

Key:
[1] = AUC ( 0 to 8 hrs) in Beagle dog at 3 mg/kg, po administered via gelatin capsule as single dose; assay type: ADME, organism-based, Canis lupus familiaris; set-up: time < 8 hr, dose 3 mg/kg, route oral; conditions: plasma
Mus musculus [2] = assay: Toxicity in athymic BALB/c nude mouse allografted with mouse BA/F3 cells harboring JAK2 V617F mutant assessed as body weight loss at 75 mg/kg, po administered twice daily for 13 consecutive days starting from day 4 post challenge relative to control; assay type: organism-based, BaF3; set-up: dose 75 mg/kg, route oral; conditions: in vivo
[3] = Terminal half life in BALB/c mouse at 30 mg/kg, po administered as single dose; assay type: ADME, organism-based; set-up: dose 30 mg/kg, route oral; conditions: in vivo, read-out: beta t1/2 (converted)
physchem = conditions: phosphate buffer saline, pH 7
[4] = Antiproliferative activity against mouse BA/F3 cells harboring JAK2 V617F mutation assessed as cell viability after 48 hrs by Cell titer Glo assay; assay type: functional; conditions: BaF3, 48 h
[5] = Cmax in Beagle dog at 3 mg/kg, po administered via gelatin capsule as single dose; assay type: ADME, organism-based, Canis lupus familiaris; set-up: dose 3 mg/kg, route oral; conditions: in vivo
[6] = biological target: Cyclin-dependent kinase 2/cyclin A (Homo sapiens, UniProt P24941); assay: Inhibition of recombinant CDK2/Cyclin A using RbinG as substrate after 2 hrs by luminescence assay; assay type: protein-complex assay
[7] = Oral bioavailability in BALB/c mouse at 30 mg/kg, administered as single dose; assay type: ADME, organism-based; conditions: in vivo
in vitro = conditions: PAMPA
MV4-11 [8] = assay: Antitumor activity against human MV4-11 cells harboring FLT3 ITD xenografted in athymic BALB/c nude mouse assessed as survival at 25 mg/kg, po qd administered for 21 consecutive days measured up to 55 days ( Rvb = 33 days ); assay type: functional
[9] = biological target: Non-receptor tyrosine-protein kinase TYK2 (Homo sapiens, UniProt P29597); assay: Inhibition of recombinant TYK2
Chain of Non-receptor tyrosine-protein kinase TYK2 (P29597 whole entry): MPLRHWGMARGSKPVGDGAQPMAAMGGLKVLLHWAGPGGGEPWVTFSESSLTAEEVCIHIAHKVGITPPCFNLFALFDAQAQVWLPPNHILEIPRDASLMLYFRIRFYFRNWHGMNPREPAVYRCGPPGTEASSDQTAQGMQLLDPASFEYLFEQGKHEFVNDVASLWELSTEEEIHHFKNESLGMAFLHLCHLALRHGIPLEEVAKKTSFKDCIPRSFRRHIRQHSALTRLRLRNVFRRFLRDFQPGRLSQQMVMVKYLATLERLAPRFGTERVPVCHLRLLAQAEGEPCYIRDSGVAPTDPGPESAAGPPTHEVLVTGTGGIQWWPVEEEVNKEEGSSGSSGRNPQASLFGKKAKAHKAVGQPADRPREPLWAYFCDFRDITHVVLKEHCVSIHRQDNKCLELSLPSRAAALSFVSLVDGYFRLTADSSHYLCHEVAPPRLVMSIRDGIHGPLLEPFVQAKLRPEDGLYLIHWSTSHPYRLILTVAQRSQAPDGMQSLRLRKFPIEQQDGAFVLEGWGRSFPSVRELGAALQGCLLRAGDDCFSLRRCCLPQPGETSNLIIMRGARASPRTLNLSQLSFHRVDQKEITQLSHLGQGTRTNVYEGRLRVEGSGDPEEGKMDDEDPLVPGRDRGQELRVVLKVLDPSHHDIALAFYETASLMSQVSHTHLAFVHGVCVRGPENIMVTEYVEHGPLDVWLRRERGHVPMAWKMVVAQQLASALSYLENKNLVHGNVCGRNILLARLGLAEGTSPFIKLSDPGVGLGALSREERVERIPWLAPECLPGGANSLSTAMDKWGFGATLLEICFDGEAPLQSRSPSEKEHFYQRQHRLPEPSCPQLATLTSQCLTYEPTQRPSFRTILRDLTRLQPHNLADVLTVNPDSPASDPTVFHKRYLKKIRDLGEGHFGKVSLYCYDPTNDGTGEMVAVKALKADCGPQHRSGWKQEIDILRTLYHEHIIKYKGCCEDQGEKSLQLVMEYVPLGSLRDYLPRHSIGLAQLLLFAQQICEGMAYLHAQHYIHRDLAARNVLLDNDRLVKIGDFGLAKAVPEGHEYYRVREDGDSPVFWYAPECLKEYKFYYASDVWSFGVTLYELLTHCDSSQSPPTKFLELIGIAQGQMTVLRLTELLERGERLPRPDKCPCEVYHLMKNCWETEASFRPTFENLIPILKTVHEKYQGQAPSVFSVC

[10] = Cmax in Wistar rat at 10 mg/kg, po administered as single dose; assay type: ADME, organism-based; set-up: dose 10 mg/kg, route oral; conditions: in vivo
[11] = Tmax in Beagle dog at 3 mg/kg, po administered via gelatin capsule as single dose; assay type: ADME, organism-based, Canis lupus familiaris; set-up: dose 3 mg/kg, route oral; conditions: in vivo
[12] = Half life in dog liver microsomes at 5 uM by LC/MS/MS analysis; assay type: ADME, Canis lupus familiaris, Microsome
Method in brief: (§1)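 Compound at 5 μM incubated at 37 °C with dog or rat liver microsomes (~0.87 mg/mL) in 50 mM potassium phosphate pH 7.4 with NADPH regenerating system.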

Cytochrome P450 2C9 = Cytochrome P450 2C9 (Homo sapiens, UniProt P11712); assay: Inhibition of CYP2C9 in human liver microsomes assessed as decrease in formation of 4-hydroxytolbutamide from tolbutamide substrate after 60 mins by LC-MS/MS; assay type: ADME, Microsome
Chain of Cytochrome P450 2C9 (P11712 whole entry, canonical isoform): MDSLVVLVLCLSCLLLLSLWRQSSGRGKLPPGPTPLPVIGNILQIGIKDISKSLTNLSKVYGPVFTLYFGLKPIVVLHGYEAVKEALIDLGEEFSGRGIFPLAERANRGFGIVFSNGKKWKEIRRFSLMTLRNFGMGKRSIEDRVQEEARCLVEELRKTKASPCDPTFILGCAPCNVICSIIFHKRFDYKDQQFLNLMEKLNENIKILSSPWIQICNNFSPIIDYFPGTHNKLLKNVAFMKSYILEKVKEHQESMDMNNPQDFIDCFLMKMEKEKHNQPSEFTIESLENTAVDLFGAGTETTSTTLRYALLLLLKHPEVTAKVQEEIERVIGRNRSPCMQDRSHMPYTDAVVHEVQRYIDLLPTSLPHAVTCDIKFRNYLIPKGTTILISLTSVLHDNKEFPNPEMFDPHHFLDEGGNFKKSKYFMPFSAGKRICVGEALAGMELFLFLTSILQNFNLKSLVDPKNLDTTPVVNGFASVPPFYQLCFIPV
Method in brief: (§2)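 Human liver microsomes with 1 mM NADPH at 37 °C. Test compound at 0.05–25 μM (final DMSO 0.35%). Conditions per isoform: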

MV4-11 [13] = assay: Antitumor activity against human MV4-11 cells harboring FLT3 ITD xenografted in athymic BALB/c nude mouse assessed as survival at 100 mg/kg, po qd administered for 21 consecutive days measured up to 55 days ( Rvb = 33 days ); assay type: functional
MV4-11 [14] = assay: Antitumor activity against human MV4-11 cells harboring FLT3 ITD xenografted in athymic BALB/c nude mouse assessed as survival at 50 mg/kg, po qd administered for 21 consecutive days measured up to 55 days ( Rvb = 33 days ); assay type: functional
[15] = Plasma protein binding in mouse at 1000 ng/ml by LC/MS/MS analysis; assay type: ADME, cell-free; conditions: read-out: PPB (converted)
Method in brief: (§3)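 Equilibrium dialysis of mouse, dog or human plasma spiked to 1000 ng/mL against PBS, 4 h at 37 °C. The buffer side was extracted with MTBE in triplicate and analysed by LC/MS/MS.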

Mus musculus [16] = assay: Toxicity in athymic BALB/c nude mouse allografted with mouse BA/F3 cells harboring JAK2 V617F mutant assessed as body weight loss at 75 and 150 mg/kg, po administered twice daily for 13 consecutive days starting from day 4 post challenge relative to control; conditions: in vivo
CYP2D6 = CYP2D6 (Homo sapiens, UniProt P10635); assay: Inhibition of CYP2D6 in human liver microsomes assessed as decrease in formation of dextrorphan from dextromethorphan substrate at 5 uM after 30 mins by LC-MS/MS; assay type: ADME, Microsome; conditions: probe dextromethorphan; method in brief: as §2
Chain of CYP2D6 (P10635 whole entry): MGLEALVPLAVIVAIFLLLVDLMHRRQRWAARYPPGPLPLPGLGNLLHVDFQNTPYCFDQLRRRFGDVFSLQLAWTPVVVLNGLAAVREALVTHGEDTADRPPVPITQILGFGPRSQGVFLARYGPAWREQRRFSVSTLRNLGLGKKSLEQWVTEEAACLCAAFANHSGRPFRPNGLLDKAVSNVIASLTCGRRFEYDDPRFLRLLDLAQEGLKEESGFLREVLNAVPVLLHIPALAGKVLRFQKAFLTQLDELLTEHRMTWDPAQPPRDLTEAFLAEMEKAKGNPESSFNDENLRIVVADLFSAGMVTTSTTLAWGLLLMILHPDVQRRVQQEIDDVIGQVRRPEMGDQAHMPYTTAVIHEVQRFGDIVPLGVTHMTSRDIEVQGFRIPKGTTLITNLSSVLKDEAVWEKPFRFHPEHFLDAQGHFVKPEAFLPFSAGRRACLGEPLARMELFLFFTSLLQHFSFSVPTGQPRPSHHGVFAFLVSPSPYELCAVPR

[17] = Terminal half life in Wistar rat at 10 mg/kg, po administered as single dose; assay type: ADME, organism-based; set-up: dose 10 mg/kg, route oral; conditions: in vivo, read-out: beta t1/2 (converted)
[18] = Plasma protein binding in dog at 1000 ng/ml by LC/MS/MS analysis; assay type: ADME, cell-free, Canis lupus familiaris; conditions: read-out: PPB (converted); method in brief: as §3
Cytochrome P450 2C19 = Cytochrome P450 2C19 (Homo sapiens, UniProt P33261); assay: Inhibition of CYP2C19 in human liver microsomes assessed as decrease in formation of 4-hydroxymephenytoin from mephenytoin substrate after 60 mins by LC-MS/MS; assay type: ADME, Microsome; method in brief: as §2
Chain of Cytochrome P450 2C19 (P33261 whole entry): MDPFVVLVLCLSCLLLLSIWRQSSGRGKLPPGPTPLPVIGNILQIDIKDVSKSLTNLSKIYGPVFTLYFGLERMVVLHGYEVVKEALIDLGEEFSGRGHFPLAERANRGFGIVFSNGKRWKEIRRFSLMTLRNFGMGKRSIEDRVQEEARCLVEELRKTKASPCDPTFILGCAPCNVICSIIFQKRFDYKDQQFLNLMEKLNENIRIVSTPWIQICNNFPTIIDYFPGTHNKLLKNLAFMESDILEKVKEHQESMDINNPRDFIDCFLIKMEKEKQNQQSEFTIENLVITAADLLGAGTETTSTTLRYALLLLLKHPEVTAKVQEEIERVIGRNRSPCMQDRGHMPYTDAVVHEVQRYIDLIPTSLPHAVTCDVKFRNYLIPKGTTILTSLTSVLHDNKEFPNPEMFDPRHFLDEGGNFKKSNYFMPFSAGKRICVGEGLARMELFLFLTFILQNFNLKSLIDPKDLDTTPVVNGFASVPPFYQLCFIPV

[19] = Oral bioavailability in Wistar rat at 10 mg/kg, administered as single dose; assay type: ADME, organism-based; conditions: in vivo
[20] = Oral bioavailability in Beagle dog at 3 mg/kg, administered as single dose; assay type: ADME, organism-based, Canis lupus familiaris; conditions: in vivo
[21] = Apparent permeability from apical to basolateral side in human Caco2 cells at 5 uM after 2 hrs by LC/MS analysis at pH 7.4; assay type: ADME, cell-based; conditions: Caco-2, pH 7.4
Method in brief: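 Compound at 5 μM in HBSS (DMSO <1%) applied apically or basolaterally to 21–28 day Caco-2 monolayers, both sides pH 7.4. Both sides sampled at 2 h, LC/MS quantitation with 4-point calibration. Monolayer integrity checked by TEER (450–650 Ωcm²) and Lucifer Yellow.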

CYP3A4 = CYP3A4 (Homo sapiens, UniProt P08684); assay: Inhibition of CYP3A4 in human liver microsomes assessed as decrease in formation of 1-hydroxymidazolam from midazolam substrate at 5 uM after 5 mins by LC-MS/MS; assay type: ADME, Microsome; conditions: probe midazolam; method in brief: as §2
Chain of CYP3A4 (P08684 whole entry): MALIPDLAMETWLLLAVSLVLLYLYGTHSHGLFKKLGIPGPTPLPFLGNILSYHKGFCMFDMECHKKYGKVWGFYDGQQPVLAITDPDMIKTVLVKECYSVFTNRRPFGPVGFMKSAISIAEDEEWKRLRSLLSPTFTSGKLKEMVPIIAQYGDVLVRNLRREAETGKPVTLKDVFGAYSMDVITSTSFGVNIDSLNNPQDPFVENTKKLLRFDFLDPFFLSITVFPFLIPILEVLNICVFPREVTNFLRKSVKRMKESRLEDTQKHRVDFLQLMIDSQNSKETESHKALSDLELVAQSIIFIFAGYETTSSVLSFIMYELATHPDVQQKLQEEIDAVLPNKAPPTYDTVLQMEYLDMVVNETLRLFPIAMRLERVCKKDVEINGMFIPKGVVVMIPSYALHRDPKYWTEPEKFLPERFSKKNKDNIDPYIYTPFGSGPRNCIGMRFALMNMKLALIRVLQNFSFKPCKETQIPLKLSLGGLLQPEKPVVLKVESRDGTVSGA

[22] = AUC (0 to 8 hrs) in Wistar rat at 10 mg/kg, po administered as single dose; assay type: ADME, organism-based; set-up: time < 8 hr, dose 10 mg/kg, route oral; conditions: plasma
MV4-11 [23] = assay: Antiproliferative activity against human MV4-11 cells harboring FLT3 […] mutant assessed as cell viability after 48 hrs by Cell titer Glo assay; assay type: functional; conditions: MV4-11, 48 h
[24] = Cmax in BALB/c mouse at 30 mg/kg, po administered as single dose; assay type: ADME, organism-based; set-up: dose 30 mg/kg, route oral; conditions: in vivo
[25] = Half life in rat liver microsomes at 5 uM by LC/MS/MS analysis; assay type: ADME, Microsome; method in brief: as §1
Mus musculus [26] = assay: Toxicity in athymic BALB/c nude mouse xenografted with human MV4-11 cells harboring FLT3 ITD assessed as body weight loss at 50 to 100 mg/kg, po qd administered for 21 consecutive days measured up to 55 days relative to control; assay type: organism-based; set-up: dose 50-100 mg/kg, route oral; conditions: in vivo, 1320 h
Method in brief: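 Female BALB/c nude mice implanted subcutaneously in right flank with 1 × 10⁷ MV4-11 cells in Matrigel 1:1. At about 130 mm³, oral once-daily dosing at 25, 50 or 100 mg/kg (free base) for 21 days, 8–10 mice per group. Tumours followed to day 55 or 1000 mm³; body weight assessed at termination.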

[27] = biological target: Tyrosine-protein kinase JAK1 (Homo sapiens, UniProt P23458); assay: Inhibition of recombinant JAK1 using Poly (Glu,Ala,Tyr) as substrate after 2 hrs by luminescence assay
Chain of Tyrosine-protein kinase JAK1 (P23458 whole entry): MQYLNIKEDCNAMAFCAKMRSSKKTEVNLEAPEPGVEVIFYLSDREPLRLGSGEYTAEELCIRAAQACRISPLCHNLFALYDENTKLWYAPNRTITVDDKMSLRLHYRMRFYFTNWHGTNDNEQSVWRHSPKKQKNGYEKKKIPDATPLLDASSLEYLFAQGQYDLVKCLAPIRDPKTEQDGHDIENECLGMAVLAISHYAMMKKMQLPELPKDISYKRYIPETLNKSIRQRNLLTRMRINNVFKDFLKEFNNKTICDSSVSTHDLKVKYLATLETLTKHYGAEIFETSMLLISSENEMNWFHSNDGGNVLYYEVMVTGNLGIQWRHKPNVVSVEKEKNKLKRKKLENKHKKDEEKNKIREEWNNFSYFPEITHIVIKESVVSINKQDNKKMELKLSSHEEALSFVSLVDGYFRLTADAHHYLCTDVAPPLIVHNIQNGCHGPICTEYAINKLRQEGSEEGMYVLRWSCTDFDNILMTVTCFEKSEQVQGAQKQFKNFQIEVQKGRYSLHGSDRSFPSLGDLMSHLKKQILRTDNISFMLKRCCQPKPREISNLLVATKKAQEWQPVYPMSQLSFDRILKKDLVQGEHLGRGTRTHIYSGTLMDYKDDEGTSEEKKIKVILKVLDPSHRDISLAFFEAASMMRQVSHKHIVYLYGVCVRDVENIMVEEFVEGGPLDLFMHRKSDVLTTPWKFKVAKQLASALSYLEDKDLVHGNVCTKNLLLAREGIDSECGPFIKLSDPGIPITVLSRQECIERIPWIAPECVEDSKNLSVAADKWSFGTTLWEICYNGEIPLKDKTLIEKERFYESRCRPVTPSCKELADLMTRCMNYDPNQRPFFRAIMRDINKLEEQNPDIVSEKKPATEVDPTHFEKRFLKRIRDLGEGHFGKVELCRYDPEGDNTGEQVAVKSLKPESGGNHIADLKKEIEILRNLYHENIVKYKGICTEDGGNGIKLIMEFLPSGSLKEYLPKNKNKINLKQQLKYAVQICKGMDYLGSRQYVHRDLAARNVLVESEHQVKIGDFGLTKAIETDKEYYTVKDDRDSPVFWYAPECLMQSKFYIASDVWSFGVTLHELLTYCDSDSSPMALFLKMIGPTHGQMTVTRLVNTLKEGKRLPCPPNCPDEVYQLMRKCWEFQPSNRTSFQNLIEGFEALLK
Method in brief: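 Luciferase-coupled ATP-depletion luminescence assay in 50 mM Hepes pH 7.5 with MgCl₂, MnCl₂, BGP, DTT and orthovanadate, 2 h at room temperature. Conditions per target: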

[28] = Terminal half life in Beagle dog at 3 mg/kg, po administered via gelatin capsule as single dose; assay type: ADME, organism-based, Canis lupus familiaris; set-up: dose 3 mg/kg, route oral; conditions: in vivo, read-out: beta t1/2 (converted)
[29] = AUC (0 to 8 hrs) in BALB/c mouse at 30 mg/kg, po administered as single dose; assay type: ADME, organism-based; set-up: time < 8 hr, dose 30 mg/kg, route oral; conditions: plasma
Cytochrome P450 1A2 = biological target: T1, Cytochrome P450 1A2 (Homo sapiens, UniProt P05177); assay: Inhibition of CYP1A2 in human liver microsomes assessed as decrease in formation of resorufin from ethoxyresorufin substrate after 5 mins by LC-MS/MS; assay type: ADME, Microsome; method in brief: as §2
T1 sequence (P05177 whole entry): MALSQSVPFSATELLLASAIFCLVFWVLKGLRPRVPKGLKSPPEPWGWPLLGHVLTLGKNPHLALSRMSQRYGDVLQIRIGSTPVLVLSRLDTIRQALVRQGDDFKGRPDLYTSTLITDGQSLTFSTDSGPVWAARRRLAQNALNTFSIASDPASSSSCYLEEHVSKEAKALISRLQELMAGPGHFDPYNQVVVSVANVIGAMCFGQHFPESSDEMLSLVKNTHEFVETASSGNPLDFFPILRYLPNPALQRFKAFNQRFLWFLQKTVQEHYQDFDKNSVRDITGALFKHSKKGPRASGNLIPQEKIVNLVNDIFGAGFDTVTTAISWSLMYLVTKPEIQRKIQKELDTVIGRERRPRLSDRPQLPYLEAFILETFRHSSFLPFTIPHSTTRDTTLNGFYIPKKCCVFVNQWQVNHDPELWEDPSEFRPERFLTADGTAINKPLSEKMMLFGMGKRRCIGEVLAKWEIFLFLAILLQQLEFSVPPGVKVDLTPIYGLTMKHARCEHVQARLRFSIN

[30] = Plasma protein binding in human at 1000 ng/ml by equilibrium dialysis assay; assay type: ADME, cell-free; conditions: read-out: PPB (converted); method in brief: as §3
[31] = Antitumor activity against mouse BA/F3 cells harboring JAK2 V617F mutant allografted in athymic BALB/c nude mouse assessed as normalization of spleen weight at 150 mg/kg, po bid administered on day 4 post inoculation for 13 consecutive days measured on day 13 relative to vehicle-treated control; assay type: functional, BaF3
Method in brief: (§4)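 Female BALB/c nude mice given 2 × 10⁶ Ba/F3-JAK2 V617F cells by tail vein in serum-free medium. Oral dosing twice daily at 75 or 150 mg/kg (free base) from day 4 for 13 days, 8 mice per group, 4 naive baseline mice. Spleens and livers weighed at sacrifice; ANOVA with Dunnett's test.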

[32] = Antitumor activity against mouse BA/F3 cells harboring JAK2 V617F mutant allografted in athymic BALB/c nude mouse assessed as normalization of liver weight at 150 mg/kg, po bid administered on day 4 post inoculation for 13 consecutive days measured on day 13 relative to vehicle-treated control; assay type: functional, BaF3; method in brief: as §4

C1=N/C2=N/c3ccc(OCCN4CCCC4)c(c3)COC/C=C/COCc3cccc(c3)C(=C1)N2 (mixture of isomers) [PACRITINIB]
AUC(0-t) at 8 h [1]: 53 ng·h/mL
Activity (Mus musculus [2]): Non-toxic
half-life [3]: 0.84 h
solubility (physchem): > 150 µg/mL
GI50 [4]: 0.16 µM
Cmax [5]: 11.5 ng/mL
pIC50 [6]: 5.41
bioavailability [7]: 39%
Papp at 5 h, 1 µM (in vitro): 9.3 ×10⁻⁶ cm/s
Survival (MV4-11 [8]): 35 days
pIC50 [9]: 7.30
Cmax [10]: 114 ng/mL
Tmax [11]: 2 h
half-life at 5 µM [12]: 0.683 h
pIC50 (Cytochrome P450 2C9): < 5.30
Survival (MV4-11 [13]): 55 days
Survival (MV4-11 [14]): 55 days
fraction unbound at 1000 ng/ml [15]: 0.0059
Activity (Mus musculus [16]): Non-toxic
inhibition at 0.5 h, 5 µM (CYP2D6): 20%
half-life [17]: 5.7 h
fraction unbound at 1000 ng/ml [18]: 0.0037
pIC50 (Cytochrome P450 2C19): < 5.30
bioavailability [19]: 10%
bioavailability [20]: 24%
Papp A→B at 2 h, 5 µM [21]: 16 ×10⁻⁶ cm/s
inhibition at 5 min, 5 µM (CYP3A4): 20%
AUC(0-t) at 8 h [22]: 599 ng·h/mL
GI50 (MV4-11 [23]): 0.047 µM
Cmax [24]: 292 ng/mL
half-life at 5 µM [25]: 0.3 h
Activity (Mus musculus [26]): Non-toxic
pIC50 [27]: 5.89
half-life [28]: 3.4 h
AUC(0-t) at 8 h [29]: 399 ng·h/mL
pIC50 (Cytochrome P450 1A2): < 5.30
fraction unbound at 1000 ng/ml [30]: 0.0012

C1=CCOCc2cc(ccc2OCCN2CCCC2)Nc2nccc(n2)-c2cccc(c2)COC1.Cl (mixture of isomers)
Activity [31]: 42%
Activity [32]: 99%
